Laboratory results as given in PMC7004090 (Clinical Pharmacology in Drug Development, 2019).
Read-outs that look alike come from different tables or passages of the source.

Columns and labels:
[1] = system: subjects in the safety assessment population; conditions: 24-month open-label once-weekly trial, cited from earlier work
[2] = Plasma teriparatide acetate pharmacokinetics after subcutaneous injection; type: in vivo, human
In short: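 Vials were reconstituted in saline at use. 28.2 μg was given sc into the abdomen; 56.5 μg sc into the upper arm, in Cohort 1 with saline at the other site. Plasma was drawn pre-dose and at 0.25–6 h post-dose on days 1 and 36, frozen, and assayed centrally by IRMA (LLOQ 21.46 pg/mL). Noncompartmental parameters; values below LLOQ set to zero for means; arithmetic mean ± SD.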

[3] = system: bone turnover markers (P1NP, OC, serum NTX, CTX, urine NTX); test: Changes in trough values of bone turnover markers; type: in vivo, human; conditions: for GMRs (trough to baseline) of serum P1NP and serum OC: 6 weeks, then steady until day 43; for GMRs (trough to baseline) of serum NTX, serum CTX, and urine NTX: after the 6-week treatments
In short: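 Healthy postmenopausal women received sc synthetic human PTH 1-34 or saline placebo for 6 weeks. Markers were sampled pre-dose on days 1, 8, 15, 22, 29 and 36 and on day 43. Serum P1NP and CTX were measured by ECLIA, OC by IRMA, serum and urine NTX by ELISA; CTX only on days 1, 8, 29 and 43. Samples were assayed centrally. GMR of log-transformed trough to baseline, with 95% CI, by ANOVA per group.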

[4] = system: healthy Japanese postmenopausal women; test: Safety: incidence of adverse events; type: in vivo, human; conditions: 6 weeks, n = 20
In short: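 Randomized, single-blind, saline placebo-controlled trial in healthy Japanese postmenopausal women, with sc dosing for 6 weeks. Adverse events came from self-report, interviews or other tests, with onset, severity, seriousness, outcome and drug relationship recorded. Coding used MedDRA v17.1 preferred terms. Vital signs, 12-lead ECG, haematology, blood biochemistry and urinalysis were also monitored.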

[5] = system: subjects of phase 2b trial; conditions: cited from earlier work
[6] = system: patients with osteoporosis; conditions: TOWER trial, once-weekly 56.5 μg, cited from earlier work
[7] = subjects with severe renal impairment (eGFR 15.0–29.9 mL/min/1.73 m^2); cited from earlier work
[8] = Cohort 1 BIW: 28.2 μg twice weekly sc, intervals 3, 4 days
[9] = Cohort 1 QW: 56.5 μg once weekly sc
[10] = Cohort 2 BIW: 28.2 μg twice weekly sc, intervals 2, 5 days
[11] = Cohort 3 BIW: 28.2 μg twice weekly sc, intervals 1, 6 days

CC[C@H](C)[C@H](NC(=O)[C@H](CCC(=O)O)NC(=O)[C@H](CO)NC(=O)[C@@H](NC(=O)[C@@H](N)CO)C(C)C)C(=O)N[C@@H](CCC(N)=O)C(=O)N[C@@H](CC(C)C)C(=O)N[C@@H](CCSC)C(=O)N[C@@H](Cc1cnc[nH]1)C(=O)N[C@@H](CC(N)=O)C(=O)N[C@@H](CC(C)C)C(=O)NCC(=O)N[C@@H](CCCCN)C(=O)N[C@@H](Cc1cnc[nH]1)C(=O)N[C@@H](CC(C)C)C(=O)N[C@@H](CC(N)=O)C(=O)N[C@@H](CO)C(=O)N[C@@H](CCSC)C(=O)N[C@@H](CCC(=O)O)C(=O)N[C@@H](CCCN=C(N)N)C(=O)N[C@H](C(=O)N[C@@H](CCC(=O)O)C(=O)N[C@@H](Cc1c[nH]c2ccccc12)C(=O)N[C@@H](CC(C)C)C(=O)N[C@@H](CCCN=C(N)N)C(=O)N[C@@H](CCCCN)C(=O)N[C@@H](CCCCN)C(=O)N[C@@H](CC(C)C)C(=O)N[C@@H](CCC(N)=O)C(=O)N[C@@H](CC(=O)O)C(=O)N[C@H](C(=O)N[C@@H](Cc1cnc[nH]1)C(=O)N[C@@H](CC(N)=O)C(=O)N[C@@H](Cc1ccccc1)C(=O)O)C(C)C)C(C)C [teriparatide]
adverse events, subjects affected ([1]; 181 of 189 subjects): 95.8%
abdominal discomfort ([1]; n = 25 of 189): 13.2%
Malaise ([1]; n = 33 of 189): 17.5%
Headache ([1]; n = 37 of 189): 19.6%
Vomiting ([1]; n = 42 of 189): 22.2%
Nausea ([1]; n = 69 of 189): 36.5%
Tmax ([2]; human, plasma, sc, 28.2 ug): ≤ 60 min
half-life ([2]; human, plasma, sc, 28.2 ug): 44.3 ± 6.12 min
accumulation of teriparatide acetate in plasma ([2]; multiple dosing of once-weekly 56.5 μg, 6 weeks): no accumulation
AUCinf and Cmax relative to the once-weekly 56.5-μg group ([2]; twice-weekly 28.2-μg groups): approximately half
accumulation in the plasma ([2]; twice-weekly 28.2-μg injection treatment, regardless of dosing intervals, 6 weeks): not observed
GMRs (trough to baseline) of serum P1NP and serum OC ([3]; all 3 twice-weekly 28.2-μg groups): similarly increased to day 29 or day 36
GMRs (trough to baseline) of serum NTX, serum CTX, and urine NTX ([3]; all twice-weekly 28.2-μg groups): did not increase
GMRs (trough to baseline) of serum P1NP and serum OC ([3]; once-weekly 56.5-μg group): similarly increased to day 29 or day 36
GMRs (trough to baseline) of serum NTX, serum CTX, and urine NTX ([3]; once-weekly 56.5-μg group): did not increase
Abdominal pain [4, 8]: 0 (0.0) number of subjects (%)
Adverse events, Total [4, 8]: 12 (60.0) number of subjects (%)
Alanine aminotransferase increased [4, 8]: 0 (0.0) number of subjects (%)
Arthralgia [4, 8]: 0 (0.0) number of subjects (%)
Aspartate aminotransferase increased [4, 8]: 0 (0.0) number of subjects (%)
Blood pressure decreased [4, 8]: 0 (0.0) number of subjects (%)
Chest discomfort [4, 8]: 0 (0.0) number of subjects (%)
Constipation [4, 8]: 0 (0.0) number of subjects (%)
Dizziness [4, 8]: 1 (5.0) number of subjects (%)
Dyspepsia [4, 8]: 1 (5.0) number of subjects (%)
Feeling abnormal [4, 8]: 0 (0.0) number of subjects (%)
Fractured coccyx [4, 8]: 1 (5.0) number of subjects (%)
Gamma-glutamyltransferase increased [4, 8]: 0 (0.0) number of subjects (%)
Headache [4, 8]: 5 (25.0) number of subjects (%)
Injection site erythema [4, 8]: 2 (10.0) number of subjects (%)
Malaise [4, 8]: 2 (10.0) number of subjects (%)
Nasopharyngitis [4, 8]: 0 (0.0) number of subjects (%)
Nausea [4, 8]: 9 (45.0) number of subjects (%)
Pruritus [4, 8]: 0 (0.0) number of subjects (%)
Rash [4, 8]: 0 (0.0) number of subjects (%)
Somnolence [4, 8]: 0 (0.0) number of subjects (%)
Vomiting [4, 8]: 4 (20.0) number of subjects (%)
Abdominal pain [4, 9]: 0 (0.0) number of subjects (%)
Adverse events, Total [4, 9]: 18 (90.0) number of subjects (%)
Alanine aminotransferase increased [4, 9]: 2 (10.0) number of subjects (%)
Arthralgia [4, 9]: 1 (5.0) number of subjects (%)
Aspartate aminotransferase increased [4, 9]: 1 (5.0) number of subjects (%)
Blood pressure decreased [4, 9]: 1 (5.0) number of subjects (%)
Chest discomfort [4, 9]: 0 (0.0) number of subjects (%)
Constipation [4, 9]: 1 (5.0) number of subjects (%)
Dizziness [4, 9]: 3 (15.0) number of subjects (%)
Dyspepsia [4, 9]: 0 (0.0) number of subjects (%)
Feeling abnormal [4, 9]: 0 (0.0) number of subjects (%)
Fractured coccyx [4, 9]: 0 (0.0) number of subjects (%)
Gamma-glutamyltransferase increased [4, 9]: 1 (5.0) number of subjects (%)
Headache [4, 9]: 15 (75.0) number of subjects (%)
Injection site erythema [4, 9]: 2 (10.0) number of subjects (%)
Malaise [4, 9]: 4 (20.0) number of subjects (%)
Nasopharyngitis [4, 9]: 0 (0.0) number of subjects (%)
Nausea [4, 9]: 18 (90.0) number of subjects (%)
Pruritus [4, 9]: 0 (0.0) number of subjects (%)
Rash [4, 9]: 0 (0.0) number of subjects (%)
Somnolence [4, 9]: 1 (5.0) number of subjects (%)
Vomiting [4, 9]: 14 (70.0) number of subjects (%)
Abdominal pain [4, 10]: 1 (5.0) number of subjects (%)
Adverse events, Total [4, 10]: 12 (60.0) number of subjects (%)
Alanine aminotransferase increased [4, 10]: 0 (0.0) number of subjects (%)
Arthralgia [4, 10]: 0 (0.0) number of subjects (%)
Aspartate aminotransferase increased [4, 10]: 0 (0.0) number of subjects (%)
Blood pressure decreased [4, 10]: 0 (0.0) number of subjects (%)
Chest discomfort [4, 10]: 1 (5.0) number of subjects (%)
Constipation [4, 10]: 0 (0.0) number of subjects (%)
Dizziness [4, 10]: 0 (0.0) number of subjects (%)
Dyspepsia [4, 10]: 0 (0.0) number of subjects (%)
Feeling abnormal [4, 10]: 1 (5.0) number of subjects (%)
Fractured coccyx [4, 10]: 0 (0.0) number of subjects (%)
Gamma-glutamyltransferase increased [4, 10]: 0 (0.0) number of subjects (%)
Headache [4, 10]: 4 (20.0) number of subjects (%)
Injection site erythema [4, 10]: 3 (15.0) number of subjects (%)
Malaise [4, 10]: 0 (0.0) number of subjects (%)
Nasopharyngitis [4, 10]: 1 (5.0) number of subjects (%)
Nausea [4, 10]: 10 (50.0) number of subjects (%)
Pruritus [4, 10]: 0 (0.0) number of subjects (%)
Rash [4, 10]: 0 (0.0) number of subjects (%)
Somnolence [4, 10]: 0 (0.0) number of subjects (%)
Vomiting [4, 10]: 5 (25.0) number of subjects (%)
Abdominal pain [4, 11]: 0 (0.0) number of subjects (%)
Adverse events, Total [4, 11]: 16 (80.0) number of subjects (%)
Alanine aminotransferase increased [4, 11]: 0 (0.0) number of subjects (%)
Arthralgia [4, 11]: 0 (0.0) number of subjects (%)
Aspartate aminotransferase increased [4, 11]: 0 (0.0) number of subjects (%)
Blood pressure decreased [4, 11]: 0 (0.0) number of subjects (%)
Chest discomfort [4, 11]: 0 (0.0) number of subjects (%)
Constipation [4, 11]: 0 (0.0) number of subjects (%)
Dizziness [4, 11]: 0 (0.0) number of subjects (%)
Dyspepsia [4, 11]: 0 (0.0) number of subjects (%)
Feeling abnormal [4, 11]: 0 (0.0) number of subjects (%)
Fractured coccyx [4, 11]: 0 (0.0) number of subjects (%)
Gamma-glutamyltransferase increased [4, 11]: 0 (0.0) number of subjects (%)
Headache [4, 11]: 6 (30.0) number of subjects (%)
Injection site erythema [4, 11]: 13 (65.0) number of subjects (%)
Malaise [4, 11]: 0 (0.0) number of subjects (%)
Nasopharyngitis [4, 11]: 0 (0.0) number of subjects (%)
Nausea [4, 11]: 10 (50.0) number of subjects (%)
Pruritus [4, 11]: 1 (5.0) number of subjects (%)
Rash [4, 11]: 1 (5.0) number of subjects (%)
Somnolence [4, 11]: 0 (0.0) number of subjects (%)
Vomiting [4, 11]: 6 (30.0) number of subjects (%)
Incidence of adverse events ([5]; once-weekly 14.1-μg dosing group, 14 of 73 subjects): 19.2%
frequency of nausea ([5]; once-weekly 14.1-μg group, 4 of 73 patients): 5.5%
Incidence of adverse events ([5]; once-weekly 28.2-μg dosing group, 14 of 75): 18.7%
frequency of nausea ([5]; once-weekly 28.2-μg group, 7 of 75): 9.3%
Incidence of adverse events ([5]; once-weekly 56.5-μg dosing group, 30 of 72): 41.7%
frequency of nausea ([5]; once-weekly 56.5-μg group, 15 of 72): 20.8%
adverse events, subjects affected ([6]; 271 of 290 subjects): 93.4%
Malaise ([6]; n = 21 of 290): 7.2%
abdominal discomfort ([6]; n = 22 of 290): 7.6%
Vomiting ([6]; n = 33 of 290): 11.4%
Headache ([6]; n = 39 of 290): 13.4%
Nausea ([6]; n = 59 of 290): 20.3%
elimination half-life [7]: significantly prolonged
